Measured values published in ChEMBL document CHEMBL1127464, “Inhibitors of HIV-1 proteinase containing 2-heterosubstituted 4-amino-3-hydroxy-5-phenylpentanoic acid: synthesis, enzyme inhibition, and antiviral activity” (J Med Chem, 1994).
pIC50, pKi: −log10 of the molar value. Each block holds one compound with its values, some of them ahead of it.

How the values were obtained:
[1] = system: Human immunodeficiency virus 1; test: Antiviral activity by observing cytopathic effect induced by HIV-1 strain IIIB in de novo infected MT-4 cells; assay type: functional, organism-based; conditions: Human immunodeficiency virus 1, MT4
[2] = target: Human immunodeficiency virus type 1 protease (Human immunodeficiency virus 1, UniProt Q72874); test: Inhibitory constant against HIV-1 protease
Outline: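 HIV-1 proteinase expressed in E. coli JM 105 and purified to homogeneity. Initial rates were taken from the absorbance decrease at 298 nm. IC50 came from a fit of the initial velocities. Ki was derived from IC50 accounting for enzyme, substrate and Km. Mean of two determinations.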

Structure (SMILES): CC(C)[C@H](NC(=O)CCCCCN)C(=O)N[C@@H](Cc1ccccc1)[C@@H](O)[C@@H](NCc1ccccc1)C(=O)N[C@H](C(=O)NCc1ccccc1)C(C)C
pIC50 [1]: < 5.52 | pKi [2]: 7.48

Structure (SMILES): CC(C)[C@H](NC(=O)[C@H](NCc1ccccc1)[C@H](O)[C@H](Cc1ccccc1)NC(=O)[C@@H](NC(=O)N(C)Cc1nc2ccccc2[nH]1)C(C)C)C(=O)NCc1ccccc1
pIC50 [1]: 6.57 | pKi [2]: 7.99

Structure (SMILES): CC(C)[C@H](NC(=O)OCc1ccccc1)C(=O)N[C@@H](Cc1ccccc1)[C@@H](O)[C@@H](NCCc1ccccn1)C(=O)N[C@H](C(=O)NCc1ccccc1)C(C)C
pIC50 [1]: < 5.52 | pKi [2]: 6.70

pIC50 [1]: 5.70 | pKi [2]: 7.35
Structure (SMILES): CC(C)[C@H](NC(=O)[C@H](NCc1ccccc1)[C@H](O)[C@H](Cc1ccccc1)NC(=O)[C@H](CCC(N)=O)NC(=O)OCc1ccccc1)C(=O)NCc1ccccc1

Structure (SMILES): CC(C)[C@H](NC(=O)OCc1ccccc1)C(=O)N[C@@H](Cc1ccccc1)[C@@H](O)[C@@H](NCc1ccc(Cl)cc1)C(=O)N[C@H](C(=O)NCc1ccccc1)C(C)C
pIC50 [1]: 6.40 | pKi [2]: 7.77

Structure (SMILES): CC(C)[C@H](NC(=O)[C@H](NCc1ccccc1)[C@H](O)[C@H](Cc1ccccc1)NC(=O)[C@H](CO)NC(=O)OCc1ccccc1)C(=O)NCc1ccccc1
pIC50 [1]: 5.60 | pKi [2]: 6.82

Structure (SMILES): CC(C)[C@H](NC(=O)OCc1ccccc1)C(=O)N[C@@H](Cc1ccccc1)[C@@H](O)[C@@H](NCc1ccccc1)C(=O)N[C@H](C(=O)NCc1ccccn1)C(C)C
pIC50 [1]: 5.94 | pKi [2]: 7.92

pIC50 [1]: < 5.52 | pKi [2]: 8.08
Structure (SMILES): CC[C@@H](C)[C@H](NC(=O)OCc1ccccc1)C(=O)N[C@@H](Cc1ccccc1)[C@@H](O)[C@@H](NCc1ccccc1)C(=O)N[C@H](C(=O)NCc1ccccc1)C(C)C

pKi [2]: 7.70
Structure (SMILES): CC(C)[C@H](NC(=O)OCc1ccccc1)C(=O)N[C@@H](Cc1ccccc1)[C@@H](O)[C@@H](NCc1ccccc1)C(=O)N[C@@H](C(=O)NCc1ccccc1)C(C)(C)C.CC(C)[C@H](NC(=O)OCc1ccccc1)C(=O)N[C@@H](Cc1ccccc1)[C@@H](O)[C@@H](NCc1ccccc1)C(=O)N[C@H](C(=O)NCc1ccccc1)C(C)(C)C (stereo in doubt; 32(5:1))

Structure (SMILES): CC(C)[C@H](NC(=O)OCc1ccccc1)C(=O)N[C@@H](Cc1ccccc1)[C@@H](O)[C@@H](NCCc1ccccc1)C(=O)N[C@H](C(=O)NCc1ccccc1)C(C)C
pIC50 [1]: < 5.52 | pKi [2]: 7.47

Structure (SMILES): CC(C)[C@H](NC(=O)OCc1ccccc1)C(=O)N[C@@H](Cc1ccccc1)[C@@H](O)[C@@H](NCc1ccccc1)C(=O)N[C@H](C(=O)NC(C)(C)C)C(C)C
pIC50 [1]: < 5.52 | pKi [2]: 7.14

Structure (SMILES): CC(C)[C@H](NC(=O)OC(C)(C)C)C(=O)N[C@@H](Cc1ccccc1)[C@@H](O)[C@@H](NCc1ccccc1)C(=O)N[C@H](C(=O)NCc1ccccc1)C(C)C
pIC50 [1]: < 5.52 | pKi [2]: 6.67

Structure (SMILES): CC(C)[C@H](NC(=O)OCc1ccccc1)C(=O)N[C@@H](Cc1ccccc1)[C@@H](O)[C@@H](SCc1ccccc1)C(=O)N[C@H](C(=O)NCc1ccccc1)C(C)C
pIC50 [1]: 6.48 | pKi [2]: 8.00

Structure (SMILES): CC(C)C[C@H](NC(=O)[C@H](NCc1ccccc1)[C@H](O)[C@H](Cc1ccccc1)NC(=O)[C@@H](NC(=O)OCc1ccccc1)C(C)C)C(=O)NCc1ccccc1
pIC50 [1]: < 5.52 | pKi [2]: 7.36

Structure (SMILES): CC(C)[C@H](NC(=O)c1ccc2ccccc2n1)C(=O)N[C@@H](Cc1ccccc1)[C@@H](O)[C@@H](NCc1ccccc1)C(=O)N[C@H](C(=O)NCc1ccccc1)C(C)C
pIC50 [1]: 5.79 | pKi [2]: 7.99

Structure (SMILES): CC(C)[C@H](NC(=O)[C@H](NCc1ccccc1)[C@H](O)[C@H](Cc1ccccc1)NC(=O)[C@@H](NC(=O)OCc1ccccc1)c1ccccc1)C(=O)NCc1ccccc1
pIC50 [1]: < 5.52 | pKi [2]: 7.29

Structure (SMILES): CC(C)C[C@H](NC(=O)OCc1ccccc1)C(=O)N[C@@H](Cc1ccccc1)[C@@H](O)[C@@H](NCc1ccccc1)C(=O)N[C@H](C(=O)NCc1ccccc1)C(C)C
pIC50 [1]: < 5.52 | pKi [2]: 7.19

Structure (SMILES): CC(C)[C@H](NC(=O)[C@H](NCc1ccccc1)[C@H](O)[C@H](Cc1ccccc1)NC(=O)[C@H](Cc1cnc[nH]1)NC(=O)OCc1ccccc1)C(=O)NCc1ccccc1
pIC50 [1]: < 5.52 | pKi [2]: 7.54

Structure (SMILES): CC(C)[C@H](NC(=O)OCc1ccccc1)C(=O)N[C@@H](Cc1ccccc1)[C@@H](O)[C@@H](NCc1ccccc1)C(=O)N[C@H](C(=O)NCc1nc2ccccc2[nH]1)C(C)C
pIC50 [1]: 6.85 | pKi [2]: 7.89

Structure (SMILES): CC(C)[C@H](NC(=O)OCc1ccccc1)C(=O)N[C@@H](Cc1ccccc1)[C@@H](O)[C@@H](NCc1ccccc1)C(=O)N[C@H](C(=O)NCCc1c[nH]c2ccccc12)C(C)C
pIC50 [1]: < 5.52 | pKi [2]: 7.97

Structure (SMILES): CC(C)[C@H](NC(=O)OCc1ccccc1)C(=O)N[C@@H](Cc1ccccc1)[C@@H](O)[C@@H](NCc1ccccc1)C(=O)N[C@@H](CC(N)=O)C(=O)NCc1ccccc1
pIC50 [1]: < 5.52 | pKi [2]: 7.38

Structure (SMILES): CC(C)[C@H](NC(=O)OCc1ccccc1)C(=O)N[C@@H](Cc1ccccc1)[C@@H](O)[C@@H](NCc1ccc(Cl)cc1)C(=O)N[C@H](C(=O)NCc1nc2ccccc2[nH]1)C(C)C
pIC50 [1]: 6.92 | pKi [2]: 8.21

Structure (SMILES): CC(C)[C@H](NC(=O)OCc1ccccc1)C(=O)N[C@@H](Cc1ccccc1)[C@@H](O)[C@@H](NCc1ccc(Br)cc1)C(=O)N[C@H](C(=O)NCc1ccccc1)C(C)C
pIC50 [1]: 6.46 | pKi [2]: 7.64

Structure (SMILES): CC(C)[C@H](NC(=O)CCc1nc2ccccc2[nH]1)C(=O)N[C@@H](Cc1ccccc1)[C@@H](O)[C@@H](NCc1ccccc1)C(=O)N[C@H](C(=O)NCc1ccccc1)C(C)C
pIC50 [1]: 6.74 | pKi [2]: 8.00

pIC50 [1]: < 5.52 | pKi [2]: < 5.52
Structure (SMILES): CC(C)[C@H](NC(=O)OCc1ccccc1)C(=O)N[C@@H](Cc1ccccc1)[C@@H](O)[C@@H](NCc1ccccc1)C(=O)N[C@@H](C(=O)NCc1ccccc1)C(C)(C)C.CC(C)[C@H](NC(=O)OCc1ccccc1)C(=O)N[C@@H](Cc1ccccc1)[C@@H](O)[C@@H](NCc1ccccc1)C(=O)N[C@H](C(=O)NCc1ccccc1)C(C)(C)C (stereo in doubt; 33(4:1))

Structure (SMILES): CCCCN[C@@H](C(=O)N[C@H](C(=O)NCc1ccccc1)C(C)C)[C@H](O)[C@H](Cc1ccccc1)NC(=O)[C@@H](NC(=O)OCc1ccccc1)C(C)C
pIC50 [1]: < 5.52 | pKi [2]: 7.64

Structure (SMILES): CC(C)[C@H](NC(=O)OCc1ccccc1)C(=O)N[C@@H](Cc1ccccc1)[C@@H](O)[C@@H](NCc1ccccc1)C(=O)N[C@H](C(=O)OCc1nc2ccccc2[nH]1)C(C)C
pIC50 [1]: < 5.52 | pKi [2]: 7.54

Structure (SMILES): CC(C)[C@H](NC(=O)OCc1ccccn1)C(=O)N[C@@H](Cc1ccccc1)[C@@H](O)[C@@H](NCc1ccccc1)C(=O)N[C@H](C(=O)NCc1ccccc1)C(C)C
pIC50 [1]: 6.46 | pKi [2]: 8.07

Structure (SMILES): CC(C)[C@H](NC(=O)[C@H](NCc1ccccc1)[C@H](O)[C@H](Cc1ccccc1)NC(=O)[C@H](Cc1c[nH]c2ccccc12)NC(=O)OCc1ccccc1)C(=O)NCc1ccccc1
pIC50 [1]: < 5.52 | pKi [2]: 6.70

Structure (SMILES): CC(C)[C@H](NC(=O)OCc1ccccc1)C(=O)N[C@@H](Cc1ccccc1)[C@@H](O)[C@@H](NC1CCCCC1)C(=O)N[C@H](C(=O)NCc1ccccc1)C(C)C
pIC50 [1]: 6.03 | pKi [2]: 7.47

Structure (SMILES): CC(C)[C@H](NC(=O)OCc1ccccc1)C(=O)N[C@@H](Cc1ccccc1)[C@@H](O)[C@@H](NCCc1c[nH]c2ccccc12)C(=O)N[C@H](C(=O)NCc1ccccc1)C(C)C
pIC50 [1]: < 5.52 | pKi [2]: 7.21
